Assay results gathered from unrelated publications.
Matrix: plasma

Compound	host	route	dose	notes	Tmax [h]
N#Cc1cccc(-c2ccc3ncc(-c4cc(F)cc(F)c4)c(N4CCC(N)CC4)c3c2)c1O	male human	intravenous	50 µg		0.03
COc1ccc(-c2c(Nc3ccccn3)[nH]c3c(C4=CCCCC4)c(-c4ccccc4)nn3c2=O)cc1	human	oral	200 mg twice daily	multiple doses, patients	1
COc1ccc2c(c1)CN(C(=O)CCN1CCC(Cc3ccccc3)CC1)CC[S@@+]2[O-]	male human	intravenous	0.15 mg/kg	healthy volunteers	0
CC(=O)N(C)[C@H]1CCN(C(=O)c2cnc3c(c2)C[C@](C)(c2ccc(F)cc2)N3)C1	male human	oral	15 mg	multiple doses, once daily, steady state	1.14
O=C(COc1ccc(Cl)cc1)NC12CC(c3nnc([C@H]4C[C@@H](OC(F)(F)F)C4)o3)(C1)C2	human	oral	45 mg	single dose, fasted, healthy volunteers	8.02
CC1(C)CC[C@]2(NC(=O)C(C)(F)F)CC[C@]3(C)[C@H](C(=O)C=C4[C@@]5(C)C=C(C#N)C(=O)C(C)(C)[C@@H]5CC[C@]43C)[C@@H]2C1	human	oral	150 mg	single dose	12
CC(C)n1cc(C#N)c2cc(-n3cc(C(=O)O)cn3)ccc21	human	oral	25 mg	single dose, fasted, healthy volunteers	3.26
OC[C@H]1O[C@@H](c2cc(Cc3ccc(C4CC4)cc3)c(Cl)c3c2CCO3)[C@H](O)[C@@H](O)[C@@H]1O	human	oral	0.3 mg	single dose, fasted, healthy volunteers	1.25
C[C@@H](Oc1ccc(S(C)(=O)=O)cc1C(=O)N1C[C@@H]2C[C@]2(c2cc(C(F)(F)F)on2)C1)C(F)(F)F	human	oral	10 mg	single dose, fed	2.5
